ChEMBL document CHEMBL4425131, “Convergent Synthesis of Novel Muramyl Dipeptide Analogues: Inhibition of Porphyromonas gingivalis-Induced Pro-inflammatory Effects by High Doses of Muramyl Dipeptide” (J Med Chem, 2016)
Activity calls are given as the source filed them. The rule behind the calls is not given here.

How the values were obtained:
Mus musculus [1] = experiment: Antiinflammatory activity in wild type C57BL/6 mouse assessed as reduction of Porphyromonas gingivalis-induced septic shock at 2 to 8 mg/kg, ip; assay type: functional, organism-based
RAW264.7 [2] = experiment: Downregulation of Porphyromonas gingivalis-induced NOD2 mRNA expression in wild type mouse RAW264.7 cells at 100 ug/ml after 3 hrs by RT-PCR analysis; assay type: functional, cell-based
How it was run: (§1)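 Macrophages in RPMI 1640 with 10% FBS, 37 °C, 5% CO2, left untreated, given P. gingivalis alone or test agent alone as controls, or co-treated with P. gingivalis plus 10, 100 or 200 µg/ml for 3 h. Total RNA analysed by real-time RT-PCR (SYBR Green) for NFkB, RIP2 or NOD2, normalized to GAPDH; mean ± S.E.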

RAW264.7 [3] = experiment: Downregulation of Porphyromonas gingivalis-induced NFkappaB mRNA expression in wild type mouse RAW264.7 cells at 100 ug/ml after 3 hrs by RT-PCR analysis; assay type: functional, cell-based; how it was run: as §1
RAW264.7 [4] = experiment: Upregulation of A20 protein expression in wild type mouse RAW264.7 cells after 3 hrs by Western blot analysis; assay type: functional, cell-based
How it was run: (§2)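 Macrophages left untreated, given a scrambled (SC) peptide as negative control, or treated with low (10 µg/ml) or high (100 µg/ml) MDP for 3 h. Whole-cell and nuclear protein fractions prepared with Hepes pH 7.9 buffers and probed by Western blot for A20, AP1, MyD88 or NFκB. Triplicate assays.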

RAW264.7 [5] = experiment: Upregulation of AP1 protein expression in wild type mouse RAW264.7 cells after 3 hrs by Western blot analysis; assay type: functional, cell-based; how it was run: as §2
RAW264.7 [6] = experiment: Downregulation of Porphyromonas gingivalis-induced TNF-alpha protein expression in wild type mouse RAW264.7 cells at 10 to 200 ug/ml after 3 hrs by ELISA; assay type: functional, cell-based
How it was run: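 Macrophages left untreated, given P. gingivalis alone or test agent alone as controls, or co-treated with P. gingivalis plus 10, 100 or 200 µg/ml for 3 h. TNF-α in culture supernatant measured by ELISA kit; mean ± S.E.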

RAW264.7 [7] = experiment: Downregulation of Porphyromonas gingivalis-induced RIP2 mRNA expression in wild type mouse RAW264.7 cells at 100 ug/ml after 3 hrs by RT-PCR analysis; assay type: functional, cell-based; how it was run: as §1
RAW264.7 [8] = experiment: Effect on NFkappaB protein level in wild type mouse RAW264.7 cells at 10 ug/ml after 3 hrs by Western blot analysis relative to SC peptide; assay type: functional; how it was run: as §2
[9] = Cytotoxicity against wild type mouse RAW264.7 cells assessed as survival rate at 100 ug/ml measured for 24 hrs by trypan blue assay relative to control; assay type: cell-based; conditions: wild type RAW264.7 cells, read-out: Survival
How it was run: (§3)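 WT mouse macrophages in RPMI 1640 with 10% FBS (37 °C, 5% CO2) were exposed to MDP for 0, 2, 4, 8, 12, 16, 18 or 24 h, then harvested with trypsin. Viability was counted by Trypan blue exclusion and expressed relative to 0 µg/ml MDP at 24 h (set as 100%). Done in triplicate; mean ± S.E.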

RAW264.7 [10] = experiment: Upregulation of Porphyromonas gingivalis-induced p21 protein level in wild type mouse RAW264.7 cells at 10 to 1000 ug/ml after 3 hrs by Western blot analysis; assay type: functional, cell-based
How it was run: (§4)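 Macrophages treated with MDP at 0, 10, 100 or 1,000 µg/ml, alone or together with P. gingivalis, for 3 h. Total protein probed by Western blot for p21 or p53, with actin as loading control. Triplicate assays.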

RAW264.7 [11] = experiment: Effect on Porphyromonas gingivalis-induced NOD2 mRNA level in wild type mouse RAW264.7 cells at 10 ug/ml after 3 hrs by RT-PCR analysis relative to control; assay type: functional
How it was run: (§5)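 Macrophages left untreated (negative control), given P. gingivalis alone (positive control), or co-treated with P. gingivalis plus low (10 µg/ml) or high (100 µg/ml) MDP for 3 h. Total mRNA analysed by real-time RT-PCR for NOD2, RIP2 or A20, normalized to GAPDH. NOD2/RIP2 expressed relative to P. gingivalis alone (100%); A20 relative to the low-dose treatment (100%). Triplicates, mean ± SEM.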

RAW264.7 [12] = experiment: Upregulation of A20 mRNA level in wild type mouse RAW264.7 cells at 100 ug/ml after 3 hrs by RT-PCR analysis relative to control; assay type: functional; how it was run: as §5
[13] = Cytotoxicity against wild type mouse RAW264.7 cells assessed as survival rate at 1 mg/ml measured for 24 hrs by trypan blue assay relative to control; assay type: cell-based; conditions: wild type RAW264.7 cells, read-out: Survival; how it was run: as §3
RAW264.7 [14] = experiment: Effect on AP1 protein level in wild type mouse RAW264.7 cells at 100 ug/ml after 3 hrs by Western blot analysis relative to SC peptide; assay type: functional; how it was run: as §2
RAW264.7 [15] = experiment: Effect on NFkappaB protein level in wild type mouse RAW264.7 cells at 100 ug/ml after 3 hrs by Western blot analysis relative to SC peptide; assay type: functional; how it was run: as §2
RAW264.7 [16] = experiment: Effect on Porphyromonas gingivalis-induced RIP2 mRNA level in wild type mouse RAW264.7 cells at 10 ug/ml after 3 hrs by RT-PCR analysis relative to control; assay type: functional; how it was run: as §5
Peritoneal macrophage [17] = experiment: Effect on Porphyromonas gingivalis-induced TNFalpha expression in wild type mouse primary peritoneal macrophages at 1 mg/ml after 3 hrs by ELISA relative to control; assay type: functional
How it was run: (§6)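 Primary peritoneal macrophages from C57BL/6 mice cultured in RPMI 1640 with 10% FBS. Cells left untreated, given 10, 100 or 1,000 µg/ml MDP alone, given P. gingivalis alone, or co-treated with P. gingivalis plus 10, 100 or 1,000 µg/ml MDP for 3 h. TNF-α in conditioned medium measured by ELISA; mean ± S.E.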

RAW264.7 [18] = experiment: Effect on Porphyromonas gingivalis-induced NOD2 mRNA level in wild type mouse RAW264.7 cells at 100 ug/ml after 3 hrs by RT-PCR analysis relative to control; assay type: functional; how it was run: as §5
Peritoneal macrophage [19] = experiment: Effect on Porphyromonas gingivalis-induced TNFalpha expression in wild type mouse primary peritoneal macrophages at 100 ug/ml after 3 hrs by ELISA relative to control; assay type: functional; how it was run: as §6
RAW264.7 [20] = experiment: Effect on A20 mRNA level in wild type mouse RAW264.7 cells at 10 ug/ml after 3 hrs by RT-PCR analysis relative to control; assay type: functional; how it was run: as §5
[21] = Toxicity in Porphyromonas gingivalis-induced wild type C57BL/6 mouse septic shock model assessed as mortality at 2 mg/kg, ip; assay type: organism-based; conditions: in vivo
How it was run: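 Mice were 8–10-week-old WT C57BL/6, kept specific pathogen-free. They received a single i.p. co-injection of P. gingivalis (1 × 10^8/kg) plus MDP at 2 mg/kg (50 µg/mouse). Controls were DMSO alone or P. gingivalis alone. Animals were watched continuously for endotoxic response for 2 h after injection; n = 3 per group.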

RAW264.7 [22] = experiment: Effect on A20 mRNA level in wild type mouse RAW264.7 cells at 100 ug/ml after 3 hrs by RT-PCR analysis relative to control; assay type: functional; how it was run: as §5
Mus musculus [23] = experiment: Antiinflammatory activity in wild type C57BL/6 mouse assessed as reduction of Porphyromonas gingivalis-induced septic shock at 8 mg/kg, ip; assay type: functional, organism-based
Peritoneal macrophage [24] = experiment: Effect on Porphyromonas gingivalis-induced TNFalpha expression in wild type mouse primary peritoneal macrophages at 10 ug/ml after 3 hrs by ELISA relative to control; assay type: functional; how it was run: as §6
RAW264.7 [25] = experiment: Upregulation of A20 promoter DNA level in wild type mouse RAW264.7 cells at 10 ug/ml after 3 hrs by ChIP assay; assay type: functional, cell-based
How it was run: (§7)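 RAW264.7 cells treated with low (10 µg/ml) or high (100 µg/ml) MDP for 3 h, or transfected overnight with 1 µg AP1 cDNA as comparator. 10 µg nuclear extract from cross-linked cells immunoprecipitated with 1 µg anti-AP1 antibody or normal mouse IgG at 4 °C for 4 h; A20 promoter and GAPDH fragments amplified by PCR from input and IPs. Triplicates.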

RAW264.7 [26] = experiment: Effect on A20 protein level in wild type mouse RAW264.7 cells at 10 ug/ml after 3 hrs by Western blot analysis relative to SC peptide; assay type: functional; how it was run: as §2
RAW264.7 [27] = experiment: Effect on AP1 protein level in wild type mouse RAW264.7 cells at 10 ug/ml after 3 hrs by Western blot analysis relative to SC peptide; assay type: functional; how it was run: as §2
RAW264.7 [28] = experiment: Effect on MyD88 protein level in wild type mouse RAW264.7 cells at 10 ug/ml after 3 hrs by Western blot analysis relative to SC peptide; assay type: functional; how it was run: as §2
RAW264.7 [29] = experiment: Upregulation of A20 promoter DNA level in wild type mouse RAW264.7 cells at 100 ug/ml after 3 hrs by ChIP assay; assay type: functional, cell-based; how it was run: as §7
RAW264.7 [30] = experiment: Effect on A20 protein level in wild type mouse RAW264.7 cells at 100 ug/ml after 3 hrs by Western blot analysis relative to SC peptide; assay type: functional; how it was run: as §2
RAW264.7 [31] = experiment: Upregulation of Porphyromonas gingivalis-induced p53 protein level in wild type mouse RAW264.7 cells at 10 to 1000 ug/ml after 3 hrs by Western blot analysis; assay type: functional, cell-based; how it was run: as §4
RAW264.7 [32] = experiment: Effect on MyD88 protein level in wild type mouse RAW264.7 cells at 100 ug/ml after 3 hrs by Western blot analysis relative to SC peptide; assay type: functional; how it was run: as §2
[33] = Cytotoxicity against wild type mouse RAW264.7 cells assessed as survival rate at 10 ug/ml measured for 24 hrs by trypan blue assay relative to control; assay type: cell-based; conditions: wild type RAW264.7 cells, read-out: Survival; how it was run: as §3
RAW264.7 [34] = experiment: Effect on Porphyromonas gingivalis-induced RIP2 mRNA level in wild type mouse RAW264.7 cells at 100 ug/ml after 3 hrs by RT-PCR analysis relative to control; assay type: functional; how it was run: as §5

CC(=O)N[C@H]1[C@@H](OCc2ccccc2)O[C@@H]2COC(C)(C)O[C@H]2[C@@H]1O[C@H](C)C(=O)N[C@@H](C)C(=O)N[C@H](CCC(=O)OCc1ccccc1)C(N)=O
Activity (Mus musculus [1]): Active
Activity (RAW264.7 [2]): Active
Activity (RAW264.7 [3]): Active
Activity (RAW264.7 [4]): Active
Activity (RAW264.7 [5]): Active
Activity (RAW264.7 [6]): Active
Activity (RAW264.7 [7]): Active

CC(=O)N[C@H]1C(O)O[C@H](CO)[C@@H](O)[C@@H]1O[C@H](C)C(=O)N[C@@H](C)C(=O)N[C@H](CCC(=O)O)C(N)=O (some centres not stated) [MURAMYL DIPEPTIDE]
Activity (RAW264.7 [8]): 388%
viability at 24 h, 100 ug/ml [9]: 89%
Activity (RAW264.7 [10]): inactive
Activity (RAW264.7 [11]): 136%
fold change (FC) (RAW264.7 [12]): 5.6
viability at 24 h, 1 mg/ml [13]: 88%
Activity (RAW264.7 [14]): 282%
Activity (RAW264.7 [15]): 142%
Activity (RAW264.7 [16]): 103%
Activity (Peritoneal macrophage [17]): 62%
Activity (RAW264.7 [18]): 95%
Activity (Peritoneal macrophage [19]): 84%
Activity (RAW264.7 [20]): 117%
Activity [21]: Toxic
Activity (RAW264.7 [22]): 565%
Activity (Mus musculus [23]): Active
Activity (RAW264.7 [4]): Active
Activity (Peritoneal macrophage [24]): 129%
Activity (RAW264.7 [5]): Active
Activity (RAW264.7 [6]): Active
Activity (RAW264.7 [25]): inactive
Activity (RAW264.7 [26]): 106%
Activity (RAW264.7 [27]): 135%
Activity (RAW264.7 [28]): 274%
Activity (RAW264.7 [29]): Active
Activity (RAW264.7 [30]): 236%
Activity (RAW264.7 [31]): inactive
Activity (RAW264.7 [32]): 144%
viability at 24 h, 10 ug/ml [33]: 92%
Activity (RAW264.7 [34]): 104%
